The test system of test [1] is K562. The experiment in a line: Growth inhibition of human K562 cells at 10 uM incubated for 24 hrs by trypan blue dye exclusion assay. Type of test: functional. The conditions noted are these: K562, 24 h, read-out: GI. In a few lines: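 K562 cells in medium with 5% FBS at 37 °C, 5% CO₂. About 2 × 10⁵ cells/mL cultured 24 h, then compound added at 10 μM. After 24 h exposure, cells counted by hemocytometer and viability scored by trypan blue exclusion, reported as percent growth inhibition.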

Test [2] concerns K562. In words: Growth inhibition of human K562 cells incubated for 24 hrs by trypan blue dye exclusion assay. Type of test: functional, cell-based. The conditions noted are these: K562, 24 h. Put shortly:
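K562 cells, about 2 × 10⁵ cells/mL, precultured 24 h, then exposed 24 h to a range of compound concentrations. Viable cells counted by hemocytometer with trypan blue exclusion to derive IC₅₀.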

Test [3] is described as follows: Cytotoxicity against human HuDe cells incubated for 72 hrs by MTT assay. Type of test: cell-based. In a few lines: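 HuDe primary culture from human epidermis, seeded at 2 × 10⁴ cells/mL. Test drugs at different concentrations, or 0.1% DMSO, added 24 h after seeding, with 72 h exposure. MTT (5 mg/mL in PBS) then applied for 3 h at 37 °C. Formazan solubilized with isopropanol/triton X-100/HCl and read at 570 nm with 690 nm blank.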
(Tetrazolium assays rely on reduction of a dye to a coloured formazan, in cell work by metabolically active cells.)

Test [4] has as its system K562. In words: Selectivity index, ratio of IC50 for human HuDe cells to IC50 human K562 cells. Put shortly:
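Index taken as the ratio of HuDe to K562 IC₅₀. For K562: about 2 × 10⁵ cells/mL, compounds added at graded concentrations, viable count by trypan blue exclusion with a hemocytometer after 24 h. For HuDe primary epidermal cells: 2 × 10⁴ cells/mL, drugs or 0.1% DMSO added 24 h after seeding, MTT read at 570 nm (690 nm blank) after 72 h.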

Test [5] in a line: Growth inhibition of human NCI60 cells assessed as cell growth level at 10 uM by NCI standard protocol based method. Type of test: functional. More on the design: scale not given: the % may be the effect or the level left. In a few lines: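 NCI 60-cell-line screen (leukemia, lung, colon, melanoma, renal, ovarian, brain, breast, prostate) run to the NCI standard protocol. Single high dose of 10⁻⁵ M, read as growth percent. Mean graph midpoint is the arithmetic mean over all lines tested.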

Some results are limits rather than exact numbers.

What is called IC50 is the point on the concentration scale where inhibition reaches its midpoint. With `Cc1ccc(OCC(=O)Nc2ccc(I)cc2C(N)=O)cc1`, the inhibition of growth at 10 µM in test [1] worked out at 49.8%. The values for the IC50 in test [2] and in test [3] were 10 µM and 356 µM, respectively. In test [4], the “Ratio IC50” value amounted to 35.57.
Take `NC(=O)c1cc(I)ccc1NC(=O)COc1ccc(Cl)cc1Cl`: in test [1], the inhibition of growth at 10 µM is 74.7%. Also, the IC50 in test [2] is 6.9 µM; in test [3], 33.8 µM. Further, the “Ratio IC50” value in test [4] is 4.9. The Activity in test [5] was 87.28%.
Regarding `Cc1ccccc1OCC(=O)Nc1ccc(Cl)cc1C(N)=O`, the inhibition of growth at 10 µM in test [1] turned out to be 75.9%. The IC50 in test [2] was determined as 1.61 µM; in test [3] it was 27.3 µM. Also, in test [4], the “Ratio IC50” value is 16.96.
On to `Cc1ccccc1OCC(=O)Nc1ccccc1C(N)=O`, for which the inhibition of growth at 10 µM in test [1] is 19.7%.
Consider `NC(=O)c1ccccc1NC(=O)COc1cccc(Cl)c1Cl`, for which, in test [1], the inhibition of growth at 10 µM was less than 10%.
Same read-out and setting: next, `Cc1ccc(OCC(=O)Nc2ccc(C)cc2C(N)=O)cc1`: 30.3%; `NC(=O)c1cccc(NC(=O)COc2ccccc2)c1`: less than 10%; `NC(=O)c1ccc(NC(=O)COc2ccccc2)cc1`: 23.7%.
Take `Cc1ccc(NC(=O)COc2ccccc2)c(C(N)=O)c1`: the inhibition of growth at 10 µM in test [1] worked out at 72%. Besides, the IC50 in test [2] amounted to 4.7 µM; in test [3], 99.3 µM. Besides, in test [4], the “Ratio IC50” value came to 21.13.
Consider `COc1ccc(NC(=O)COc2ccccc2C)c(C(N)=O)c1`, for which the inhibition of growth at 10 µM in test [1] turned out to be 40.1%.
For `Cc1ccc(NC(=O)COc2ccccc2C)c(C(N)=O)c1`, the inhibition of growth at 10 µM in test [1] was determined as 45.6%.
Same read-out and setting: next, `Cc1ccc(NC(=O)COc2ccc(Cl)cc2Cl)c(C(N)=O)c1`: 35.4%; `NC(=O)c1cc(Cl)ccc1NC(=O)COc1ccc(Cl)cc1Cl`: 18.8%.
In the case of `NC(=O)c1ccccc1NC(=O)COc1ccccc1`, the inhibition of growth at 10 µM in test [1] turned out to be 57.4%. Also, the IC50 is 8.9 µM in test [2] and 523 µM in test [3]. In test [4], the “Ratio IC50” value came to 58.76.
For the molecule `Cc1ccc(NC(=O)COc2cccc(Cl)c2Cl)c(C(N)=O)c1`, the inhibition of growth at 10 µM in test [1] stood at 30.8%.
Consider `COc1cc(NC(=O)COc2cccc(Cl)c2Cl)c(C(N)=O)cc1OC`, for which, in test [1], the inhibition of growth at 10 µM amounted to 17.7%.
The same measure, in the same setting: next, `COc1cc2c(c(OC)c1OC)-c1ccc(OC)c(=O)cc1[C@@H](NC(C)=O)CC2` [COLCHICINE]: 63.6%; `Cc1ccc(OCC(=O)Nc2ccccc2C(N)=O)cc1`: less than 10%; `Cc1ccc(OCC(=O)Nc2ccc(Cl)cc2C(N)=O)cc1`: 24.1%.
On the same count and under the same terms, next, `NC(=O)c1ccccc1NC(=O)COc1ccc(Cl)cc1Cl`: less than 10%; `COc1ccc(NC(=O)COc2ccc(C)cc2)c(C(N)=O)c1`: 48.1%.

For the origin of these results see ChEMBL document CHEMBL3612047, “Synthesis, antiproliferative activity and possible mechanism of action of novel 2-acetamidobenzamides bearing the 2-phenoxy functionality” (Bioorg Med Chem, 2015).
